From ChEMBL document CHEMBL2346527, “Kinase scaffold repurposing for neglected disease drug discovery: discovery of an efficacious, lapatinib-derived lead compound for trypanosomiasis” (J Med Chem, 2013)

What was measured:
[1] = system: Trypanosoma brucei brucei; assay: Antitrypanosomal activity against bloodstream form Trypanosoma brucei brucei Lister 427 after 48 hrs by hemocytometer; assay type: functional, organism-based; conditions: Lister 427, 48 h
In short: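 Bloodstream Lister 427 cells were seeded at 2 × 10^3 cells/ml in HMI-9 medium and given drug from 200X DMSO stocks, with DMSO as control. Three independent experiments, each dose in duplicate (n = 6).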

HepG2 = assay: Cytotoxicity against human HepG2 cells after 48 hrs by MTT assay; assay type: cell-based; conditions: HepG2, 48 h
In short: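 HepG2 cytotoxicity was read by an MTT assay adapted to 384-well format. IC50 was fitted by nonlinear regression (sigmoidal dose-response, variable slope).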

| SMILES | EC50 [1] [nM] | IC50 (HepG2) [nM] |
| --- | --- | --- |
| CN1CCN(S(=O)(=O)c2ccc(-c3ccc4ncnc(Nc5ccc(OCc6cccc(F)c6)c(Cl)c5)c4c3)cc2)CC1 | 530 | > 15000 |
| O=S1(=O)CCN(Cc2ccc(-c3ccc4ncnc(Nc5ccc(OCc6ccccc6)c(Cl)c5)c4c3)o2)CC1 | 410 |  |
| Fc1cccc(COc2ccc(Nc3ncnc4ccc(-c5cccc(CN6CCOCC6)c5)cc34)cc2Cl)c1 | 360 |  |
| CN1CCCN(S(=O)(=O)c2ccc(-c3ccc4ncnc(Nc5ccc(OCc6cccc(F)c6)c(Cl)c5)c4c3)cc2)CC1 | 810 | 1810 |
| c1ccc(Nc2ncnc3ccc(-c4cccc(N5CCOCC5)c4)cc23)cc1 | 11000 | 7020 |
| Cc1ccc(Nc2ncnc3ccc(-c4ccc(S(=O)(=O)N5CCOCC5)cc4)cc23)cc1 | 1150 | > 15000 |
| COc1cc(Nc2ncnc3ccc(-c4ccc(S(=O)(=O)N5CCOCC5)cc4)cc23)ccc1OCc1cccc(F)c1 | 1880 | > 15000 |
| CN(C)S(=O)(=O)c1ccccc1-c1ccc2ncnc(Nc3ccc(OCc4cccc(F)c4)c(Cl)c3)c2c1 | 1040 | > 15000 |
| O=S(=O)(c1ccc(-c2ccc3ncnc(Nc4ccc(OCc5cccc(F)c5)c(Cl)c4)c3c2)cc1)N1CCSCC1 | 470 | > 15000 |
| O=S(=O)(CCSCc1ccc(-c2ccc3ncnc(Nc4ccc(OCc5cccc(F)c5)c(Cl)c4)c3c2)o1)c1ccccc1 | 550 |  |
| CCCS(=O)(=O)CCNCc1ccc(-c2ccc3ncnc(Nc4ccc(OCc5cccc(F)c5)c(Cl)c4)c3c2)o1 | 430 |  |
| NCCCC(N)(C(=O)O)C(F)F (configuration not stated) [EFLORNITHINE] | 16400 |  |
| O=C(c1cccc(-c2ccc3ncnc(Nc4ccc(OCc5cccc(F)c5)c(Cl)c4)c3c2)c1)N1CCCCC1 | 140 | > 6000 |
| CS(=O)(=O)CCNCc1ccc(-c2ccc3ncnc(Nc4ccc(OCc5ccccc5)c(Br)c4)c3c2)o1 | 560 |  |
| O=S(=O)(c1ccc(-c2ccc3ncnc(Nc4ccc(OCc5ccc(C(F)(F)F)c(F)c5)c(Cl)c4)c3c2)cc1)N1CCOCC1 | 540 | > 15000 |
| O=C(c1ccc(-c2ccc3ncnc(Nc4ccc(OCc5cccc(F)c5)c(Cl)c4)c3c2)cc1)N1CCOCC1 | 1210 |  |
| Oc1ccc(-c2ccc3ncnc(Nc4ccc(OCc5cccc(F)c5)c(Cl)c4)c3c2)cc1 | 6450 |  |
| CS(=O)(=O)c1cccc(-c2ccc3ncnc(Nc4ccc(OCc5cccc(F)c5)c(Cl)c4)c3c2)c1 | 3210 | > 15000 |
| CS(=O)(=O)CCN(CC#N)Cc1ccc(-c2ccc3ncnc(Nc4ccc(OCc5cccc(F)c5)c(Cl)c4)c3c2)o1 [GW616030X] | 520 |  |
| O=S(=O)(c1ccc(-c2ccc3ncnc(Nc4ccc(OCc5ccccc5F)c(Cl)c4)c3c2)cc1)N1CCOCC1 | 1650 | > 15000 |
| N=C(N)c1ccc(OCCCCCOc2ccc(C(=N)N)cc2)cc1 [PENTAMIDINE] | 3.5 |  |

| SMILES | EC50 [1] [nM] | IC50 (HepG2) [nM] |
| --- | --- | --- |
| O=S(=O)(c1ccc(-c2ccc3ncnc(Nc4ccc(OCc5cccc(F)c5)c(Cl)c4)c3c2)cc1)N1CCCCC1 | 320 | > 15000 |
| Nc1nc(N)nc(Nc2ccc([As]3SCC(CO)S3)cc2)n1 (configuration not stated) [MELARSOPROL] | 6.3 |  |
| O=C(c1cccc(-c2ccc3ncnc(Nc4ccc(OCc5cccc(F)c5)c(Cl)c4)c3c2)c1)N1CCOCC1 | 550 |  |
| Fc1cccc(COc2ccc(Nc3ncnc4ccc(-c5ccc(N6CCCCC6)cc5)cc34)cc2Cl)c1 | 380 |  |
| O=S(=O)(c1ccc(-c2ccc3ncnc(Nc4ccc(OCc5cc(F)cc(F)c5F)c(Cl)c4)c3c2)cc1)N1CCOCC1 | 1120 | > 3000 |
| Clc1cc(Nc2ncnc3ccc(-c4cccc(N5CCOCC5)c4)cc23)ccc1OCc1ccccc1 | 230 | > 20000 |
| O=S(=O)(c1ccc(-c2ccc3ncnc(Nc4ccccc4)c3c2)cc1)N1CCOCC1 | 1440 | > 3000 |
| O=S(=O)(c1ccc(-c2ccc3ncnc(Nc4ccc(O)c(Cl)c4)c3c2)cc1)N1CCOCC1 | 1060 | > 15000 |
| Fc1cccc(COc2ccc(Nc3ncnc4ccc(-c5ccccc5Oc5ccccc5)cc34)cc2Cl)c1 | 5300 |  |
| O=S(=O)(c1ccc(-c2ccc3ncnc(Nc4ccc(OCc5cccc(F)c5)c(Cl)c4)c3c2)cc1)N1CCCC1 | 350 | > 15000 |
| O=S(=O)(c1ccc(-c2ccc3ncnc(Nc4ccc(OCc5ccccc5)c(Cl)c4)c3c2)cc1)N1CCOCC1 | 1350 | > 15000 |
| Fc1cccc(COc2ccc(Nc3ncnc4ccc(-c5cc6ccccc6s5)cc34)cc2Cl)c1 | 5980 |  |
| CC(C)(C)NS(=O)(=O)c1ccccc1-c1ccc2ncnc(Nc3ccc(OCc4cccc(F)c4)c(Cl)c3)c2c1 | 4660 |  |
| Fc1cccc(COc2ccc(Nc3ncnc4ccc(-c5cccc(N6CCCCC6)c5)cc34)cc2Cl)c1 | 760 | > 15000 |
| O=C(NC1CC1)c1cccc(-c2ccc3ncnc(Nc4ccc(OCc5cccc(F)c5)c(Cl)c4)c3c2)c1 | 4500 |  |
| Cc1ccc(-c2ccc3ncnc(Nc4ccc(OCc5cccc(F)c5)c(Cl)c4)c3c2)c2ccccc12 | 2270 |  |
| O=c1[nH]cc(-c2ccc3ncnc(Nc4ccc(OCc5cccc(F)c5)c(Cl)c4)c3c2)c(=O)[nH]1 | 22600 |  |
| Fc1cccc(COc2ccc(Nc3ncnc4ccc(-c5ccc(CN6CCOCC6)cc5)cc34)cc2Cl)c1 | 990 | 12900 |
| c1ccc(COc2ccc(Nc3ncnc4ccc(-c5cccc(N6CCOCC6)c5)cc34)cc2)cc1 | 180 | > 20000 |
| O=S(=O)(c1cccc(-c2ccc3ncnc(Nc4ccc(OCc5cccc(F)c5)c(Cl)c4)c3c2)c1)N1CCOCC1 |  | > 15000 |
| O=S(=O)(c1cccc(-c2ccc3ncnc(Nc4ccc(OCc5cccc(F)c5)c(Cl)c4)c3c2)c1)N1CCCCC1 | 460 | > 15000 |

| SMILES | EC50 [1] [nM] | IC50 (HepG2) [nM] |
| --- | --- | --- |
| COc1cccc(COc2ccc(Nc3ncnc4ccc(-c5ccc(S(=O)(=O)N6CCOCC6)cc5)cc34)cc2Cl)c1 | 1430 | > 15000 |
| O=S(=O)(c1cccc(-c2ccc3ncnc(Nc4ccc(OCc5cccc(F)c5)c(Cl)c4)c3c2)c1)N1CCCC1 | 250 | > 15000 |
| COc1ccc(Nc2ncnc3ccc(-c4ccc(S(=O)(=O)N5CCOCC5)cc4)cc23)cc1Cl | 820 | > 15000 |
| CC1(C)OB(O)c2cc(NC(=O)c3ccc(F)cc3C(F)(F)F)ccc21 [ACOZIBOROLE] | 794 |  |
| O=S(=O)(c1ccc(-c2ccc3ncnc(Nc4ccc(OCc5cccc(F)c5)c(Cl)c4)c3c2)cc1)N1CCOCC1 | 1390 | > 15000 |
| Fc1cccc(COc2ccc(Nc3ncnc4ccc(-c5cccc6ncccc56)cc34)cc2Cl)c1 | 4530 |  |
| CS(=O)(=O)c1ccc(-c2ccc3ncnc(Nc4ccc(OCc5cccc(F)c5)c(Cl)c4)c3c2)cc1 | 900 | > 15000 |
| Cc1nnc(-c2cccc(-c3ccc4ncnc(Nc5ccc(OCc6cccc(F)c6)c(Cl)c5)c4c3)c2)o1 | 4210 |  |
| Fc1cccc(COc2ccc(Nc3ncnc4ccc(-c5cccc(CN6CCCCC6)c5)cc34)cc2Cl)c1 | 650 |  |
| O=S(=O)(c1ccc(-c2ccc3ncnc(Nc4ccc(OCc5cccc(F)c5)c(Cl)c4)c3c2)cc1)N1CCNCC1 | 280 | 3320 |
| O=S(=O)(c1ccc(-c2ccc3ncnc(Nc4ccc(OCc5ccc(F)cc5)c(Cl)c4)c3c2)cc1)N1CCOCC1 | 1340 | > 15000 |
| Fc1cccc(COc2ccc(Nc3ncnc4ccc(-c5ccc(N6CCOCC6)cc5)cc34)cc2Cl)c1 | 1910 | 9600 |
| O=S(=O)(c1ccc(-c2ccc3ncnc(Nc4ccc(OCc5cccc(Cl)c5)c(Cl)c4)c3c2)cc1)N1CCOCC1 | 660 | > 15000 |
| Fc1cccc(COc2ccc(Nc3ncnc4ccc(-c5ccc(CN6CCCCC6)cc5)cc34)cc2Cl)c1 | 1500 |  |
| O=S(=O)(c1ccc(-c2ccc3ncnc(Nc4ccc(OCc5cccc(F)c5)cc4)c3c2)cc1)N1CCOCC1 | 650 | > 15000 |
| CC(C)S(=O)(=O)CCNCc1ccc(-c2ccc3ncnc(Nc4ccc(OCc5cccc(F)c5)c(Cl)c4)c3c2)o1 | 480 |  |
| O=C(c1ccc(-c2ccc3ncnc(Nc4ccc(OCc5cccc(F)c5)c(Cl)c4)c3c2)cc1)N1CCCCC1 | 940 |  |
| O=S(=O)(c1ccc(-c2ccc3ncnc(Nc4ccc(OCc5cccc(F)c5F)c(Cl)c4)c3c2)cc1)N1CCOCC1 | 820 | > 15000 |
| O=S(=O)(c1ccc(-c2ccc3ncnc(Nc4ccc(OCc5cccc(Br)c5)c(Cl)c4)c3c2)cc1)N1CCOCC1 | 680 | > 15000 |
| CS(=O)(=O)CCN(Cc1ccccc1)Cc1ccc(-c2ccc3ncnc(Nc4ccc(OCc5cccc(F)c5)c(Cl)c4)c3c2)o1 | 1510 |  |
| CCNC(=O)c1ccc(-c2ccc3ncnc(Nc4ccc(OCc5cccc(F)c5)c(Cl)c4)c3c2)cc1F | 3850 |  |
